Compounds with a hit are over-represented: about 3% of the library has one in this group of screens.
S100A4 MyoIIA – blocks human S100A4 binding to myosin IIA peptide; P26447; S100A4/TAMRA-MyoIIA peptide fluorescence polarization; inhibition, % at 10.7 µM; hit rate 0.14% among 360,000;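 active = mean inhibition of at least 70% across replicates, with every replicate also reaching that level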
Target sequence (P26447 whole entry, looked up): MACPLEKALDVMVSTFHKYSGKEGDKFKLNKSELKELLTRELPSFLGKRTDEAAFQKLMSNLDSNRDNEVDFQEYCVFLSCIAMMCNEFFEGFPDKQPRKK
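incubation = readout 5 min after mixing, signal stable up to 60 min | system = S100A4 monomer protein | buffer or medium = HEPES pH 7.2 with CaCl2, KCl, NaCl, DTT, Triton | benchmarks = neutral control DMSO, positive control TFP | also added = fluorescent myosin IIA peptide, 5 nM | compound dosing = one concentration per compound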
Cneo AK release – Cryptococcus neoformans lysis via adenylate kinase release; C. neoformans lysis, adenylate kinase release luminescence, 4 h; normalised: neutral wells 0, clomiphene wells 100; hit rate 0.2% among 360,000; lysis activity, % at 15 µM;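 active = mean lysis activity across replicates of at least 80%, whatever share of replicates individually reach that level; inactive = mean lysis activity below 80%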
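Assay system: Cryptococcus neoformans yeast cells / Dosing: single-point compound dose / Timing: 4 h at 37 °C static, read 1 h later / Measured by: luminescence of released adenylate kinase using an AK detection reagent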
C2C12 statin – protects C2C12 myotubes from simvastatin toxicity | ATP luminescence, 48 h; scaled: DMSO 0, geranylgeraniol control 100 | rescue of ATP level, % at 7.49 µM | hit rate 0.78% among 330,000 | AID 602340;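 active = mean ATP rescue above about 67%, or every replicate alone reaching that limit, limit read from the data, passing the limit was not always enough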;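 note: myotubes were challenged with 10 µM simvastatin during compound exposure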
PGC1a acetyl inh – PGC1a acetylation modulation, inhibitor mode | U2OS PGC1a acetylation, AlphaScreen anti-acetyl-lysine; with virally co-expressed GCN5 acetyltransferase | inhibition, % at 15.6 µM | hit rate 0.17% among 350,000 | AID 651687;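 active = every replicate shows inhibition of at least 40%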;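 note: 0% = neutral control wells and 100% = positive control wells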
SIRT5 inh – sirtuin-5 (human) deacylase inhibition; Purified SirT5, succinyl-peptide AMC, trypsin-coupled fluorescence; inhibition, % at 15 µM; hit rate 1.1% among 330,000; Q9NXA8; in the data active = inhibition above about 15%
Target sequence (Q9NXA8 whole entry, looked up): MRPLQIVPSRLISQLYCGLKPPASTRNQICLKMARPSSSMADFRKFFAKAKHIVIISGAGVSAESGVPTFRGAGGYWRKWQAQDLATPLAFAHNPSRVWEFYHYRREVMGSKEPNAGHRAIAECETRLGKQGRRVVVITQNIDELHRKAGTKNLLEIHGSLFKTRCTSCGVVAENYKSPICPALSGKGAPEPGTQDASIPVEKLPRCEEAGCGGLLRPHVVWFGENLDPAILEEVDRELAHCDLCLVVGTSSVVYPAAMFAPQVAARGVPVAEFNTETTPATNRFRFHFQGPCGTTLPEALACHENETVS
rRNA inh HTS – selective bacterial rRNA inhibition in E. coli; E. coli WT GFP vs humanized-ribosome RFP mutants, fluorescence, 24 h; stronger effect = lower value; DMSO median 0, no signal -100; GFP signal change (wild-type ribosome), % (test concentration not listed); hit rate 1.6% among 350,000; AID 720706;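 active = significant combined selectivity score with lowered wild-type GFP, culture density cut under 30%, mutant RFP and density less affected; inactive = any of these conditions unmet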
Numbers without * were called inactive; nt = not tested or not shown; ! = a repeat was not active.

SMILES	S100A4 MyoIIA	Cneo AK release	C2C12 statin	PGC1a acetyl inh	SIRT5 inh	rRNA inh HTS
CCNC(=O)[C@@H]1[C@@H](CO)[C@@H]2Cn3c(ccc(-c4ccc(F)cc4)c3=O)[C@H]1N2C	-0.1	47.1	-8.2	2.8	-2.5	5.3
C[C@@H]1CN([C@H](C)CO)C(=O)Cc2cc(NS(=O)(=O)c3ccc(Cl)cc3)ccc2O[C@@H]1CN(C)Cc1ccc(-c2ccccc2)cc1	nt	nt	61.8	-26.7	nt	3.9
C[C@@H]1CN([C@@H](C)CO)C(=O)Cc2cc(NC(=O)Cc3cn(C)c4ccccc34)ccc2O[C@H]1CN(C)Cc1ccc(Cl)c(Cl)c1	-4.5	5.6	71.8*	-3.7	-1.6	-0.7
Cc1cnc(NC(=O)Cc2c[nH]c3ccccc23)s1	-0.5	4.3	13.2	-3.1	0.9	-22.4*
CCCN(C)C[C@@H]1Oc2cc(C#CC3(O)CCCC3)ccc2S(=O)(=O)N([C@H](C)CO)C[C@@H]1C	-8.7	-0.7	0.9	-19.4	6.2*	3.5
Cn1nnnc1SCC(=O)c1c(N)n(C)c(=O)n(C)c1=O	nt	-2.2	-14.6	5.0	nt	nt
COC(=O)c1cc(S(=O)(=O)NCc2ccccc2)c[nH]1	-3.6	-0.8	-4.6	7.9	-4.1	-10.4
C[C@H]1CN([C@@H](C)CO)S(=O)(=O)c2ccc(Br)cc2O[C@H]1CN(C)S(=O)(=O)c1ccccc1F	1.6	103.7*!	6.9	-30.0	-4.5	6.2
CC(=O)N(C)c1ccc(NC(=O)Cc2cccc3ccccc23)cc1	-4.2	-1.7	122.6*	1.5	1.1	0.1
CC(C)NC(=O)N(C)C[C@@H]1Oc2ccc(NC(=O)C3CC3)cc2C(=O)N([C@H](C)CO)C[C@@H]1C	-4.4	11.7	-5.8	-1.9	-5.7	1.4
COc1ccc(C(=O)Oc2ccc(/C=N/O)cc2)cc1	-0.1	nt	2.5	0.4	6.8	-26.3*
O=C(O)c1ccc(N2C(=O)C3ON(c4ccccc4)C(c4ccccc4F)C3C2=O)cc1 (stereo not drawn)	nt	1.9	2.5	7.9	nt	nt
Cc1noc(C)c1S(=O)(=O)Nc1ccc2c(c1)C(=O)N([C@H](C)CO)C[C@H](C)[C@@H](CN(C)C(=O)Nc1ccc(C(F)(F)F)cc1)OCCCC[C@H](C)O2	-19.9	1.7	nt	6.3	11.0	0.5
Cc1noc(C)c1S(=O)(=O)Nc1ccc2c(c1)CC(=O)N([C@@H](C)CO)C[C@H](C)[C@@H](CN(C)Cc1ccc(-c3ccccc3)cc1)O2	-2.4	nt	47.9	7.4	9.5	1.1
N[C@@H](Cc1ccc(O)c(O)c1)C(=O)O	14.0	-1.2	1.0	-1.6	15.1*	nt
COc1ccc(S(=O)(=O)Nc2ccc3c(c2)C(=O)N([C@@H](C)CO)C[C@@H](C)[C@H](CN(C)Cc2ccncc2)O3)cc1	-5.3	-0.8	-7.3	8.5	-5.0	-1.8
COc1ccc(S(=O)(=O)N(C)C[C@@H]2OCCCC[C@@H](C)Oc3ccc(NC(=O)CCC(F)(F)F)cc3C(=O)N([C@@H](C)CO)C[C@@H]2C)cc1	-3.4	48.4	nt	7.9	3.9	1.5
C[C@@H]1CCCCO[C@H](CN(C)C(=O)c2ccccc2)[C@@H](C)CN([C@H](C)CO)C(=O)c2cc(NC(=O)C3CCCCC3)ccc2O1	-5.1	50.9	-44.3	6.8	1.7	0.3
CCSc1ccccc1C(=O)NCCCn1ccnc1	nt	0.2	0.7	94.6*	nt	nt
COc1ccc2c3c(n(C)c2c1)[C@H](CO)N(C(=O)C1CC1)CC31CCN(C(=O)Nc2cccc(F)c2)CC1	3.8	nt	nt	nt	2.1	-9.1
CN(C[C@H]1[C@H](c2ccccc2)[C@@H](CO)N1C(=O)C1CCC1)C(=O)c1ccccn1	8.3	8.5	-10.6	0.4	15.7*	1.6
CC1(C)CC(=O)C2=C(C1)c1c(ccc3ccccc13)NC2c1ccc(Br)o1 (stereo not drawn)	nt	-1.3	106.8*	-7.5	nt	nt
O=C(O)/C=C/c1ccc(OCc2cccc(F)c2)cc1	4.0	-2.0	-12.6	-1.5	9.6	-22.2*

Bioassay records as filed in PubChem BioAssay.
